These results are taken from ChEMBL document CHEMBL1144937, “A specific mechanism of nonspecific inhibition” (J Med Chem, 2003).

Test [1] deals with Beta-lactamase (Escherichia coli K-12) (UniProt P00811). As to conditions: 30 uM.
Test [2] has the same target. Briefly: Percentage inhibition of Beta-lactamase at KPi (Potassium Phosphate) stock concentration of 5.9 uM. The gist of the method: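 Compound dissolved directly in 50 mM KPi with no DMSO, stock level set by UV–vis spectra correlated with DMSO-diluted solutions. Tested against AmpC β-lactamase in 50 mM KPi, pH 7.0, room temperature, with 5 min enzyme–inhibitor preincubation. Value reported as percent inhibition.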

For test [3] the target is unchanged. The test is described as follows: Percentage inhibition against beta-Lactamase in the absence of detergent Triton X-100 was determined at a concentration of 25 uM. The gist of the method: (§1)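 AmpC β-lactamase (E. coli-expressed, purified) assayed in 50 mM KPi, pH 7.0, at room temperature. Enzyme and inhibitor preincubated 5 min before substrate addition. Inhibitors were typically diluted from 10 mM DMSO stocks into KPi. Where present, Triton X-100 was at 0.01% final, from a 1% (v/v) stock in 50 mM KPi freshly prepared daily.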

The target is the same in test [4]. The test is described as follows: Percentage inhibition against beta-Lactamase in the presence of detergent 0.01% Triton X-100 was determined at a concentration of 25 uM. The gist of the method:
as §1

Test [5] shares this target. Briefly: Percentage inhibition against beta-Lactamase in the absence of detergent Triton X-100 was determined at a concentration of 0.6 uM. In short, it runs like this:
(§2)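 AmpC β-lactamase (expressed and purified from E. coli) assayed in 50 mM KPi, pH 7.0, at room temperature. Enzyme and inhibitor were preincubated for 5 min before the nitrocefin substrate (200 μM) was added, and hydrolysis was followed kinetically. For the detergent lines, Triton X-100, made fresh daily as a 1% (v/v) stock in 50 mM KPi, was used at a final 0.01%.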

Test [6] has the same target. The test is described as follows: Percentage inhibition against beta-Lactamase in the presence of detergent 0.01% Triton X-100 was determined at a concentration of 0.6 uM. In short, it runs like this:
as §2

For test [7] the target is unchanged. Briefly: Percentage inhibition against beta-Lactamase in the presence of detergent 0.01% Triton X-100 was determined at a concentration of 20 uM. The gist of the method:
as §2

Test [8] shares this target. The test is described as follows: Percentage inhibition against beta-Lactamase in the absence of detergent Triton X-100 was determined at a concentration of 20 uM. The gist of the method: as §2
Test [9] addresses T1, Beta-lactamase (Escherichia coli K-12, UniProt P00811). Briefly: Inhibitory activity against Beta-lactamase from DMSO stock was determined.
Test [10] deals with T1, Beta-lactamase. Briefly: Inhibitory activity against Amp C beta-Lactamase.
Test [11] concerns the target Beta-lactamase (Escherichia coli K-12) (UniProt P00811). The test is described as follows: Percentage inhibition against beta-Lactamase in the absence of detergent Triton X-100 was determined at a concentration of 5 uM. The gist of the method: as §1
For test [12] the target is unchanged. Briefly: Percentage inhibition against beta-Lactamase in the presence of detergent 0.01% Triton X-100 was determined at a concentration of 5 uM. In short, it runs like this: as §1

T1 sequence (P00811 whole entry): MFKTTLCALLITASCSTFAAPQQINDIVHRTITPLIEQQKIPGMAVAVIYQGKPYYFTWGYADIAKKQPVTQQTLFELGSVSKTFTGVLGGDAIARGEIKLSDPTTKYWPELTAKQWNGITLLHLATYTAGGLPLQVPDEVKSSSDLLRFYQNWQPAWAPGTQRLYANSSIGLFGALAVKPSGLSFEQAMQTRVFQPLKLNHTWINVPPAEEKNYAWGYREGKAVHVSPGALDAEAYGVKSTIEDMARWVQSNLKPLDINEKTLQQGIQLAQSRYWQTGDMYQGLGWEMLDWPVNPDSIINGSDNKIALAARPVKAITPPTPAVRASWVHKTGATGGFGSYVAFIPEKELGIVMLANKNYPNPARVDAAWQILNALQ
Chain of Beta-lactamase (Escherichia coli K-12) (P00811 whole entry): as above

`O=S(=O)(O)c1cc(O)c(/N=N/c2ccc3ccccc3c2O)c2ccccc12`: the inhibition in [1] came out at 68%.
On to `O=c1c(O)c(-c2ccc(O)c(O)c2)oc2cc(O)cc(O)c12`, for which the inhibition in test [2] is 43%; in [3], 68%; in [4], 25%.
In the case of `OB(O)c1cc2ccccc2s1`, the values for the inhibition in [5] and in test [6] were 87% and 86%, respectively.
Consider `Oc1ccc(/N=N/c2ccc(Br)cc2)cc1`, for which the inhibition in test [7] was found to be 10%; in test [8], 91%.
Regarding `COC(=O)C1=C(C)NC(C)=C(C(=O)OCCN(C)Cc2ccccc2)C1c1cccc([N+](=O)[O-])c1` (configuration not stated) [NICARDIPINE], the half-inhibitory concentration (IC50) in test [9] and in test [10] was 20 µM each time.
`CC(=O)c1c(O)c(C)c(O)c(Cc2c(O)c3c(c(C(=O)/C=C/c4ccccc4)c2O)OC(C)(C)C=C3)c1O` [ROTTLERIN]: the inhibition in [11] came to 90%; in test [12] it was 5%. This compound also gave an IC50 in test [10] of 1.2 µM.
`O=C1NCc2c1c1c3ccccc3[nH]c1c1[nH]c3ccccc3c21` [STAUROSPORINONE]: the inhibition came to 17% in test [7] and 80% in test [8]. For the same compound, in test [10], it took 8 µM to reach half-maximal inhibition (IC50).
`Clc1ccc(CSC(Cn2ccnc2)c2ccc(Cl)cc2Cl)cc1` (configuration not stated) [SULCONAZOLE] displayed a half-maximal inhibitory concentration (IC50) in [10] of 14 µM.

What is called inhibition is the drop in the measured response relative to a control, in per cent. For orientation: IC50 means the concentration needed to halve the response being measured. Read a high IC50 as weaker potency in that assay.
